Laboratory results reported in PMC12366268 (The Febs Journal, 2025).
Like-named read-outs stand apart in the source and are kept apart here.

How the values were obtained:
[1] = Stability in human serum measured by mass spectrometry; format: in vitro ADME; settings: 25% human serum in PBS
Summary of the method: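 Peptide at 10 μM was incubated in 25% human serum in PBS at 37 °C. Aliquots were taken at 0, 2.5, 5, 10, 20, 40 and 60 min into 0.2% formic acid (1:4) containing an internal standard and held at 4 °C. Peptide abundance relative to the internal standard was measured by mass spectrometry and plotted against incubation time.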

PCNA = PCNA (Homo sapiens, UniProt P12004); assay: Isothermal titration calorimetry; format: binding; settings: ITC, pH 7.4, 25 °C, mean ± SEM of n = 3
Summary of the method: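 His6-tagged PCNA (HRV 3C site) was IPTG-induced at 37 °C, then purified by Ni-NTA and Superdex 200 SEC. Protein was buffer-exchanged into 20 mM sodium phosphate, 0–500 mM NaCl, 1 mM TCEP, pH 7.4, with peptides dissolved in the same buffer. PCNA was in the cell, peptide in the syringe; 25 °C, 750 rpm stirring. Data were fitted to a one-set-of-sites model; triplicates, SEM.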

[2] = target: T1, proliferating cell nuclear antigen (PCNA) (UniProt P12004 1-261); assay: ITC
[3] = target: T1, proliferating cell nuclear antigen …; assay: ITC; remark: listed apart in the source
[4] = target: T1, proliferating cell nuclear antigen …; assay: ITC; remark: listed apart in the source
[5] = target: T1, proliferating cell nuclear antigen …; assay: ITC; remark: listed apart in the source
[6] = target: T1, proliferating cell nuclear antigen …; assay: ITC; remark: listed apart in the source
[7] = target: T1, proliferating cell nuclear antigen …; assay: ITC; remark: listed apart in the source

T1 sequence (P12004 whole entry): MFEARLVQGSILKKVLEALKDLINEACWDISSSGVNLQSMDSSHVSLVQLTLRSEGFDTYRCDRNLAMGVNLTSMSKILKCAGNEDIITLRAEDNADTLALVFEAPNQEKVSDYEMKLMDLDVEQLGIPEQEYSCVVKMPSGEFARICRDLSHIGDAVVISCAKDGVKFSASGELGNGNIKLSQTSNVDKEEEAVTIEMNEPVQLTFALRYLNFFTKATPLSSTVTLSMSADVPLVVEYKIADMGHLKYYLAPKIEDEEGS
Chain of PCNA (P12004 whole entry): as above

CSCC[C@H](NC(=O)[C@H](CO)NC(=O)[C@@H](NC(=O)[C@H](CCC(N)=O)NC(=O)[C@H](CCCNC(=N)N)NC(=O)[C@H](CCCNC(=N)N)NC(=O)[C@H](CCCCN)NC(=O)[C@H](CCCNC(=N)N)NC(C)=O)[C@@H](C)O)C(=O)N[C@H](C(=O)N[C@@H](CC(=O)O)C(=O)N[C@@H](Cc1ccccc1)C(=O)N[C@@H](Cc1ccc(O)cc1)C(=O)N[C@@H](Cc1c[nH]cn1)C(=O)N[C@@H](CO)C(=O)N[C@@H](CCCCN)C(=O)N[C@@H](CCCNC(=N)N)C(=O)N[C@@H](CCCNC(=N)N)C(N)=O)[C@@H](C)O [p21_140–156]
half-life at 10 μM [1]: ~11 min

Ac-KKKKQTSMTDFYHSKKK-NH2 [p21All–K]
N (binding stoichiometry) (PCNA; 100 mM NaCl): 0.92 ± 0.01
ΔH (PCNA; 100 mM NaCl): -16.3 ± 0.48 kcal/mol
−TΔS (PCNA; 100 mM NaCl): 6.69 ± 0.48 kcal/mol
N (binding stoichiometry) (PCNA; 200 mM NaCl): 0.75 ± 0.02
ΔH (PCNA; 200 mM NaCl): -17.7 ± 0.96 kcal/mol
−TΔS (PCNA; 200 mM NaCl): 8.84 ± 0.96 kcal/mol
N (binding stoichiometry) (PCNA; 300 mM NaCl): 0.71 ± 0.02
ΔH (PCNA; 300 mM NaCl): -19.1 ± 0.72 kcal/mol
−TΔS (PCNA; 300 mM NaCl): 9.8 ± 0.72 kcal/mol
N (binding stoichiometry) (PCNA; 400 mM NaCl): 0.80 ± 0.02
ΔH (PCNA; 400 mM NaCl): -18.2 ± 0.72 kcal/mol
−TΔS (PCNA; 400 mM NaCl): 9.8 ± 0.96 kcal/mol

Ac-KRKKQTSMTDFYHSRKK-NH2 [p21SWAP]
N (binding stoichiometry) (PCNA; 100 mM NaCl): 0.95 ± 0.04
ΔH (PCNA; 100 mM NaCl): -14.5 ± 0.22 kcal/mol
−TΔS (PCNA; 100 mM NaCl): 4.9 ± 0.22 kcal/mol
N (binding stoichiometry) (PCNA; 200 mM NaCl): 0.79 ± 0.09
ΔH (PCNA; 200 mM NaCl): -18.2 ± 0.48 kcal/mol
−TΔS (PCNA; 200 mM NaCl): 9.08 ± 0.48 kcal/mol
N (binding stoichiometry) (PCNA; 300 mM NaCl): 0.82 ± 0.04
ΔH (PCNA; 300 mM NaCl): -17.2 ± 0.96 kcal/mol
−TΔS (PCNA; 300 mM NaCl): 8.6 ± 0.96 kcal/mol
N (binding stoichiometry) (PCNA; 400 mM NaCl): 0.79 ± 0.01
ΔH (PCNA; 400 mM NaCl): -17.7 ± 0.48 kcal/mol
−TΔS (PCNA; 400 mM NaCl): 9.08 ± 0.48 kcal/mol

Ac-RRRRQTSMTDFYHSRRR-NH2 [p21All–R]
N (binding stoichiometry) (PCNA; 100 mM NaCl): 0.80 ± 0.05
ΔH (PCNA; 100 mM NaCl): -20.8 ± 0.24 kcal/mol
−TΔS (PCNA; 100 mM NaCl): 10.8 ± 0.48 kcal/mol
N (binding stoichiometry) (PCNA; 200 mM NaCl): 0.73 ± 0.01
ΔH (PCNA; 200 mM NaCl): -20.1 ± 0.72 kcal/mol
−TΔS (PCNA; 200 mM NaCl): 10.8 ± 0.72 kcal/mol
N (binding stoichiometry) (PCNA; 300 mM NaCl): 0.68 ± 0.01
ΔH (PCNA; 300 mM NaCl): -20 ± 0.22 kcal/mol
−TΔS (PCNA; 300 mM NaCl): 11 ± 0.24 kcal/mol
N (binding stoichiometry) (PCNA; 400 mM NaCl): 0.61 ± 0.02
ΔH (PCNA; 400 mM NaCl): -19.4 ± 0.72 kcal/mol
−TΔS (PCNA; 400 mM NaCl): 10.5 ± 0.72 kcal/mol

B1: p21_(SWAP) peptide (peptide)
peptide: Ac-KRKKQTSMTDFYHSRKK-NH2
Kd [2]: 87 nM
dH [2]: -14.5 kcal/mol
stoichiometry N [2]: 0.95
Kd [3]: 206 nM
dH [3]: -18.2 kcal/mol
stoichiometry N [3]: 0.79
Kd [4]: 407 nM
dH [4]: -17.2 kcal/mol
stoichiometry N [4]: 0.82
Kd [5]: 547 nM
dH [5]: -17.7 kcal/mol
stoichiometry N [5]: 0.79

B2: p21_(All–R) peptide (peptide)
peptide: Ac-RRRRQTSMTDFYHSRRR-NH2
Kd [2]: 45 nM
dH [2]: -20.8 kcal/mol
stoichiometry N [2]: 0.8
Kd [3]: 139 nM
dH [3]: -20.1 kcal/mol
stoichiometry N [3]: 0.73
Kd [4]: 273 nM
dH [4]: -20 kcal/mol
stoichiometry N [4]: 0.68
Kd [5]: 398 nM
dH [5]: -19.4 kcal/mol
stoichiometry N [5]: 0.61

B3: p21_(All–K) peptide (peptide)
peptide: Ac-KKKKQTSMTDFYHSKKK-NH2
Kd [2]: 87 nM
dH [2]: -16.3 kcal/mol
stoichiometry N [2]: 0.92
Kd [3]: 347 nM
dH [3]: -17.7 kcal/mol
stoichiometry N [3]: 0.75
Kd [4]: 456 nM
dH [4]: -19.1 kcal/mol
stoichiometry N [4]: 0.71
Kd [5]: 653 nM
dH [5]: -18.2 kcal/mol
stoichiometry N [5]: 0.8

B4: p21_(core) peptide (isolated p21 core motif QTSMTDFYHS) (peptide)
peptide: Ac-QTSMTDFYHS-NH2
dH [2]: -13.4 kcal/mol
stoichiometry N [2]: 0.7
Kd [4]: 34300 nM
dH [4]: -21 kcal/mol
stoichiometry N [4]: 0.71

B5: p21_(140–156) peptide (wild-type p21 PIP-degron with flanking regions) (peptide)
peptide: Ac-RKRRQTSMTDFYHSKRR-NH2
Kd [6]: 19 nM
dH [6]: -17.7 kcal/mol
stoichiometry N [6]: 0.77
Kd [2]: 68 nM
dH [2]: -18.1 kcal/mol
stoichiometry N [2]: 0.86
Kd [3]: 182 nM
dH [3]: -21.5 kcal/mol
stoichiometry N [3]: 0.86
Kd [4]: 341 nM
dH [4]: -21.4 kcal/mol
stoichiometry N [4]: 0.76
Kd [5]: 606 nM
dH [5]: -22.2 kcal/mol
stoichiometry N [5]: 0.8
Kd [7]: 579 nM
dH [7]: -21.3 kcal/mol
stoichiometry N [7]: 0.72
